A short description of data set [1]: Drug level treated with diuridine 5'-O-Palpha,alpha,5''-O-Palpha,alpha-tetrathiotetraphosphate at 2 mM at pD 12.6 at room temperature after 16 days by 31P NMR method. It is filed as physicochemical. The following applies: 384 h, 2000 µM.
Data set [2] in a line: Drug level treated with UTP 5'-O-Palpha,alpha-dithiophosphate-beta,gamma-methylene at 2 mM at pH 11.7 at room temperature after 25 days by 31P NMR method. It is filed as physicochemical. Particulars: pH 11.7, 600 h, 2000 µM.
A short description of data set [3]: Drug level treated with UTP 5'-O-Palpha,alpha-dithiophosphate at 2 mM at pH 11.7 at room temperature after 25 days by 31P NMR method. It is filed as physicochemical. The following applies: pH 11.7, 600 h, 2000 µM.
The nature of data set [4]: Drug level treated with UTP 5'-O-Palpha,alpha-dithiophosphate-beta,gamma-methylene at 2 mM at pH 1.7 at room temperature after 25 days by 31P NMR method. It is filed as physicochemical. The following applies: pH 1.7, 600 h, 2000 µM.
In data set [5] the target is T1, Ectonucleotide pyrophosphatase/phosphodiesterase family member 1 (Homo sapiens) (UniProt P22413).
T1 sequence (whole entry): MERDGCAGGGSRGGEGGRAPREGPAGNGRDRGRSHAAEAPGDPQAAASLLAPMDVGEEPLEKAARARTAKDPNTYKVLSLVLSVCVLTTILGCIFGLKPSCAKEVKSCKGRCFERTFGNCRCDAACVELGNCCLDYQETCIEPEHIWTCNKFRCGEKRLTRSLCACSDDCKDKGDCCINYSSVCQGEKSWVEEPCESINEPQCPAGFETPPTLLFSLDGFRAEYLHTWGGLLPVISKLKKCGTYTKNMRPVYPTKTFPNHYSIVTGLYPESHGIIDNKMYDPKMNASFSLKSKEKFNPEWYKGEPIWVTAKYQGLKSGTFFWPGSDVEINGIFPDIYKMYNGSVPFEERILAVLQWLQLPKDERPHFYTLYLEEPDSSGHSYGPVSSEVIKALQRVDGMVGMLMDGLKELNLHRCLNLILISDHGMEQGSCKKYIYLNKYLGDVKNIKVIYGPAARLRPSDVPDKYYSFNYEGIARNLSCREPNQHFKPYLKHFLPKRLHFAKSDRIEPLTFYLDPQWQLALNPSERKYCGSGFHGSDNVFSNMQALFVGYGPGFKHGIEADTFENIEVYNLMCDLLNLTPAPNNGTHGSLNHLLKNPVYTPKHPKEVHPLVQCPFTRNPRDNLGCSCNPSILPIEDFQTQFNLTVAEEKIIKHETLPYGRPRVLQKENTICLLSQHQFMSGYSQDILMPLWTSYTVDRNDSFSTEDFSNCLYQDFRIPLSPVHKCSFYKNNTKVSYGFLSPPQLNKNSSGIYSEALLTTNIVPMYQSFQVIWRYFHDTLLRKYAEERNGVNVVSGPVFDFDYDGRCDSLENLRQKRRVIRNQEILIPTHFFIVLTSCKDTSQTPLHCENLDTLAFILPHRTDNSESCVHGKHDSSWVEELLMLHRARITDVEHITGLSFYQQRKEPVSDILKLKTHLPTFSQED
The experiment in a line: Inhibition of human NPP1 at 100 uM using pNP-TMP as substrate preincubated for 3 mins followed by substrate addition measured after 15 mins relative to control. The method, boiled down: (§1)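 Human NPP1 (4−5 μg) or NPP3 (12−14 μg) cell lysate in mM 1 CaCl2, 140 NaCl, 5 KCl, 50 Tris pH 8.5, 37 °C. Compound at 100 μM, 3 min preincubation, 100 μM pNP-TMP substrate. p-Nitrophenol read at 405 nm after 15 min. Blank with enzyme added at end subtracted. Activity without compound taken as 100%. At least two independent experiments in triplicate.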

Data set [6] addresses T2, Ectonucleotide pyrophosphatase/phosphodiesterase family member 3 (Homo sapiens) (UniProt O14638).
T2 sequence (whole entry): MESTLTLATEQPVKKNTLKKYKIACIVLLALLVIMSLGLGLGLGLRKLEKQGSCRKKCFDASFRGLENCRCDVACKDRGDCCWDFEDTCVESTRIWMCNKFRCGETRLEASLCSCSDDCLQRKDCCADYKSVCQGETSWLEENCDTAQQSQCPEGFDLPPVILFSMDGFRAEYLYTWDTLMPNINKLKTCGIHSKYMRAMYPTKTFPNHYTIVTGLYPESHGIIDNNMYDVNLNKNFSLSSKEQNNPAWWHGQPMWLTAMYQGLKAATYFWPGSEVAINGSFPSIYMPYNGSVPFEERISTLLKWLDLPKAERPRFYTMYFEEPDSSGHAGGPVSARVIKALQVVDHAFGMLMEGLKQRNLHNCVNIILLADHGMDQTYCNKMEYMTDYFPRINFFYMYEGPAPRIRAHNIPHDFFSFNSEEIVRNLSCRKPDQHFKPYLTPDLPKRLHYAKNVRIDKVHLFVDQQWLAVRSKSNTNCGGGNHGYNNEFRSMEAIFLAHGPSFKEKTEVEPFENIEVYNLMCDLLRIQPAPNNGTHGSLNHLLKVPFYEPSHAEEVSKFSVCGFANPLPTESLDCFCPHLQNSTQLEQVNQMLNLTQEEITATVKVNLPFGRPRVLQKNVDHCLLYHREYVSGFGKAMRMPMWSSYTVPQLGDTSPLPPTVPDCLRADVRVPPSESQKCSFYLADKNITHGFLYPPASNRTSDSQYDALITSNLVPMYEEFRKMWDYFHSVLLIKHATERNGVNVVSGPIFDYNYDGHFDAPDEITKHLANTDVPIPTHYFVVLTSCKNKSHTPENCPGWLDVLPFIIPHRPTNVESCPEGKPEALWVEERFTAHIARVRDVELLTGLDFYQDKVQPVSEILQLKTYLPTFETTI
The experiment in a line: Inhibition of human NPP3 at 100 uM using pNP-TMP as substrate preincubated for 3 mins followed by substrate addition measured after 15 mins. The method, boiled down:
as §1

Data set [7] can be described thus: Drug metabolism at 2 mM at basic pH after 5 days by 31P NMR method. The format is physicochemical. The following applies: read-out: Drug metabolism.
Data set [8] has as its target P2Y purinoceptor 4 (Homo sapiens) (UniProt P51582). The experiment in a line: Agonist activity at recombinant human P2RY4 expressed in AD293 cells assessed as increase in intracellular calcium levels by Fluo-4/AM dye-based spectrofluorometer. It is filed as functional, cell-based. An outline of the steps: (§2)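 Human P2Y2, P2Y4 or P2Y6 receptor stably expressed in AD293 cells. Compound at 100 μM. Agonism read as change in intracellular calcium (Δ[Ca2+]i), with UDP or UTP as control.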
For orientation: Calcium assays in cells follow changes in intracellular calcium, usually with a dye or a luminescent sensor.

The target of data set [9] is T3, Ectonucleoside triphosphate diphosphohydrolase 3 (Homo sapiens) (UniProt O75355).
T3 sequence (whole entry): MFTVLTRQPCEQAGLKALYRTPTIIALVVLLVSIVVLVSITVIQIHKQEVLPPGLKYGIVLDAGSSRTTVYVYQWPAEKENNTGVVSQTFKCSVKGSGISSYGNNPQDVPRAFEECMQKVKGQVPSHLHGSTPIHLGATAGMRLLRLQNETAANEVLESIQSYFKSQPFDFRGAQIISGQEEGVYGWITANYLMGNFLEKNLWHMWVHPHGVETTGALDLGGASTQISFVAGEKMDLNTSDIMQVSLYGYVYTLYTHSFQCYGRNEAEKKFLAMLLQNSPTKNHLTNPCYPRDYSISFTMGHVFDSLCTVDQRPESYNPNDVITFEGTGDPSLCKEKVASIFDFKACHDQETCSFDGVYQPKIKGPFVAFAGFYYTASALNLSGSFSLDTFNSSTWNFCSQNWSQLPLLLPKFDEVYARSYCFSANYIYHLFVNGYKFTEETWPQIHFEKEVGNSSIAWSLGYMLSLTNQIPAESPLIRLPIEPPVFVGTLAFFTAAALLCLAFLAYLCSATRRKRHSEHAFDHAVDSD
Put plainly: Inhibition of human NTPDase3 at 100 uM using ATP as substrate preincubated for 3 mins followed by substrate addition measured after 10 mins by malachite green reagent-based assay. The method, boiled down:
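Compound at 100 μM, 3 min preincubation, 100 μM ATP, 10 min. Stopped with malachite green; Pi read at 630 nm. Blank with enzyme added after stop subtracted. Activity with ATP alone taken as 100%.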

Data set [10] deals with T1, Ectonucleotide pyrophosphatase/phosphodiesterase family member 1 (Homo sapiens). The experiment in a line: Inhibition of human NPP1 at 100 uM using ATP as substrate preincubated for 3 mins followed by substrate addition measured after 25 mins. An outline of the steps:
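Human NPP1 cell lysate in mM 1 CaCl2, 140 NaCl, 5 KCl, 50 Tris pH 8.5, 37 °C. Compound at 100 μM, 3 min preincubation, 100 μM ATP substrate. Stopped after 25 min by heating 2 min at 95 °C. Pyrophosphate measured with a commercial kit.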

For data set [11], the target named is P2Y purinoceptor 2 (Homo sapiens) (UniProt P41231). Put plainly: Agonist activity at recombinant human P2RY2 expressed in AD293 cells assessed as increase in intracellular calcium levels by Fluo-4/AM dye-based spectrofluorometer. The format is functional, cell-based. An outline of the steps: as §2
Sequence of P2Y purinoceptor 2 (Homo sapiens) (P41231 whole entry): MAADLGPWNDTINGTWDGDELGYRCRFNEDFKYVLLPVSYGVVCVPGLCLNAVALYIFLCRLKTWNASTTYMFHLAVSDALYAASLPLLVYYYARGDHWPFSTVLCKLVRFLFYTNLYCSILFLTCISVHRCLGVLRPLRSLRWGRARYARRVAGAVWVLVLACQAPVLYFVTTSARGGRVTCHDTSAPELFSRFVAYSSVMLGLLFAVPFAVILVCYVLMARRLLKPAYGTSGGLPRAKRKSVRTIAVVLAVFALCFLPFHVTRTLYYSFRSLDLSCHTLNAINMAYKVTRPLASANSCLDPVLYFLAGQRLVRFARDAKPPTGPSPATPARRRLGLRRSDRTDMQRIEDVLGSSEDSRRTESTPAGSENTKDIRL
Data set [12] in a line: Stability of the compound assessed as air oxidation at room temperature at 1.8 mM after 3 weeks by 31P NMR method. The format is physicochemical. Particulars: 504 h, 1800 µM.
Data set [13] addresses P2Y purinoceptor 6 (Homo sapiens) (UniProt Q15077). The experiment in a line: Agonist activity at recombinant human P2RY6 expressed in AD293 cells assessed as increase in intracellular IP1 levels. The format is functional, cell-based. The method, boiled down:
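Human P2Y6 receptor stably expressed in AD293 cells. Compound at 100 μM. Gq activation read as accumulation of inositol 1-phosphate (IP1).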

Data set [14] is described as follows: Drug metabolism at 2 mM at acidic pH after 5 days by 31P NMR method. The format is physicochemical. Particulars: read-out: Drug metabolism.
Data set [15] deals with P2Y purinoceptor 6 (Homo sapiens) (UniProt Q15077). The experiment in a line: Agonist activity at recombinant human P2RY6 expressed in AD293 cells assessed as increase in intracellular calcium levels by Fluo-4/AM dye-based spectrofluorometer. The format is functional, cell-based. The method, boiled down:
as §2

The nature of data set [16]: Drug metabolism at 2 mM at pH 1.7 at room temperature after 28 days by 31P NMR method. It is filed as physicochemical. Particulars: read-out: Drug metabolism.
Data set [17] is described as follows: Drug metabolism at 2 mM at pH 1.7 at room temperature after 20 days by 31P NMR method. Particulars: read-out: Drug metabolism. The format is physicochemical.
Data set [18] in a line: Drug metabolism at 2 mM at pH 11.7 at room temperature after 20 days by 31P NMR method. It is filed as physicochemical. Particulars: read-out: Drug metabolism.
Data set [19] can be described thus: Half life of the compound at pH 7.4. It is filed as physicochemical.

Each structure is given as a SMILES string. Calls of active or inactive are those of the source. The rule behind the calls is not given here.

Usually inhibition stands for the share of the control response that was lost under treatment. A word on the half-life: it is the time in which the quantity being followed falls by half. Read a low half-life as fast loss.

Sequence of P2Y purinoceptor 6 (Homo sapiens) (Q15077 whole entry): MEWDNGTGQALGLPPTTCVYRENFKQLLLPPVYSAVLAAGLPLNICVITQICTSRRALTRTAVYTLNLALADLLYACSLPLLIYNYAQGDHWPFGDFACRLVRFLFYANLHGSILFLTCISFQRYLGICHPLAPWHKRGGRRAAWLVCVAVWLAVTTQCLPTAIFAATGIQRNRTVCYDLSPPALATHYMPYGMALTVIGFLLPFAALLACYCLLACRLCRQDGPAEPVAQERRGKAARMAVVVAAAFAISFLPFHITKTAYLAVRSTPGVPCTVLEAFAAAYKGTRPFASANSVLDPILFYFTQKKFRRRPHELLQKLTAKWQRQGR
Sequence of P2Y purinoceptor 4 (Homo sapiens) (P51582 whole entry): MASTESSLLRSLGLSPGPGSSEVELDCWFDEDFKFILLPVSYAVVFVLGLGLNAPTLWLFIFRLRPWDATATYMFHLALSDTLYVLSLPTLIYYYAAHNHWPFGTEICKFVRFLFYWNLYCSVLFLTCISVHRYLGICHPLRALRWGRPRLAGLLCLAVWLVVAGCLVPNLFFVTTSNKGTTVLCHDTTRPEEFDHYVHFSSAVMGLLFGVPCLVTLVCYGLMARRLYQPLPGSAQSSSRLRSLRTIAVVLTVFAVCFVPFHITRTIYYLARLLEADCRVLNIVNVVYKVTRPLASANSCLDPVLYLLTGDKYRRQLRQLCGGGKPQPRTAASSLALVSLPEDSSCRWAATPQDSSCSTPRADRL

Consider `O=c1ccn([C@@H]2O[C@H](COP(O)(=S)S)[C@@H](O)[C@H]2O)c(=O)[nH]1` (some centres undefined), for which the Drug metabolism result in data set [1], in [2] and in data set [3] was “Metabolite_Detected” each time.
Take `O=P(O)(O)CP(=O)(O)O` [MEDRONIC ACID]: the Drug metabolism entry in data set [4] and in data set [2] was “Metabolite_Detected” throughout.
With `O=c1ccn([C@@H]2O[C@H](COP(=S)(S)OP(=O)(O)OP(=O)(O)OP(=S)(S)OC[C@H]3O[C@@H](n4ccc(=O)[nH]c4=O)[C@H](O)[C@@H]3O)[C@@H](O)[C@H]2O)c(=O)[nH]1` (some centres undefined), the inhibition in [5] was 80 to 100%; in data set [6], 27%; in data set [9], 24%. Besides, the degraded at 120 h, 2000 µM in [7] turned out to be 9%; in data set [14], 6%. For the same compound, the outcome in data set [8] and in data set [11] was inactive. The inhibition result in data set [10] was “Active”. Moreover, in data set [12], the Stability entry was “Stable”. Also, the result in data set [13] and in data set [15] was Active.
On to `O=c1ccn([C@@H]2O[C@H](COP(=O)(O)OP(=O)(O)O)[C@@H](O)[C@H]2O)c(=O)[nH]1` [URIDINE_DIPHOSPHATE], for which the degraded at 672 h, 2000 µM in [16] was found to be 7%.
Regarding `O=c1ccn([C@@H]2O[C@H](COP(=O)(O)O)[C@@H](O)[C@H]2O)c(=O)[nH]1`, the Drug metabolism entry in data set [3] is given as “Metabolite_Detected”.
As for `O=c1ccn([C@@H]2O[C@H](COP(=O)(O)OP(=O)(O)OP(=O)(O)O)[C@@H](O)[C@H]2O)c(=O)[nH]1` [URIDINE TRIPHOSPHATE], the degraded at 480 h, 2000 µM in data set [17] amounted to 11%; in data set [18], 10%. Further, the results for the degraded at 120 h, 2000 µM in data set [7] and in [14] were 8% and 5%, respectively.
In the case of `Nc1nc(SCc2ccccc2)nc2c1ncn2[C@@H]1O[C@H](COP(O)(=S)OP(=O)(O)OP(=O)(O)O)[C@@H](O)[C@H]1O` (some centres undefined), the degraded at 120 h, 2000 µM in data set [14] worked out at 25%. Besides, in data set [19], the half-life was 11 days.
On to `OP(O)(=S)S`, for which the Drug metabolism entry in [1], in data set [2] and in data set [3] was “Metabolite_Detected” throughout.
Consider `O=c1ccn([C@@H]2O[C@H](COP(O)(=S)SCCS)[C@@H](O)[C@H]2O)c(=O)[nH]1` (some centres undefined), for which the Drug metabolism result in data set [2] and in [3] was “Metabolite_Detected” each time.

The values above are taken from ChEMBL document CHEMBL4177769, “Highly Selective and Potent Ectonucleotide Pyrophosphatase-1 (NPP1) Inhibitors Based on Uridine 5'-Pα,α-Dithiophosphate Analogues” (J Med Chem, 2018).
